Assay results gathered from unrelated publications.
Each line is one published result; the experiments were not run side by side.
Observed: enzyme activity
Action: inhibitor
COQ8B: Atypical kinase COQ8B, mitochondrial (COQ8B, Homo sapiens, UniProt Q96D53)
ACVR2B: Activin receptor type-2B (ACVR2B, Homo sapiens, UniProt Q13705)
BMP2K: BMP-2-inducible protein kinase (BMP2K, Homo sapiens, UniProt Q9NSY1)
murC: UDP-N-acetylmuramate--L-alanine ligase (murC, Escherichia coli K-12, UniProt P17952)

SMILES | target | method | concentration | remaining activity [%]
Cc1ccc(C(=O)Nc2ccc(CN3CCN(C)CC3)c(C(F)(F)F)c2)cc1C#Cc1cnc2cccnn12 | COQ8B |  | 23.5 nM | 89
CC(C)(C)c1nc2c(s1)c1nc(N)ncc1c1ccc(NS(=O)(=O)c3c(F)cccc3F)c(F)c12 | ACVR2B | radiometric | 1 µM | 88
Brc1cnc(Nc2cccc(CN3CCOCC3)c2)nc1NCCc1c[nH]cn1 | BMP2K | radiometric | 1 µM | 1
O=[N+]([O-])c1cccc(COc2cccc(C=NNS(=O)(=O)c3ccc4ccccc4c3)c2)c1 | murC | absorbance | 50 µM | 58
Cc1nn(CC(F)(F)F)cc1Nc1nccc(NCCc2cnc[nH]2)n1 | BMP2K | radiometric | 1 µM | 104
CCCOc1ccc(OC)c(F)c1C(=O)c1ccc(C(=O)N[C@@H]2CNC[C@H]2NC(=O)c2ccc3[nH]ncc3c2)cc1 | Rho-associated protein kinase 2 (ROCK2, Homo sapiens, UniProt O75116) |  | 50 nM | 38
CC(C)(C)c1nc(-c2cccc(NS(=O)(=O)c3c(F)cccc3F)c2F)c(-c2ccnc(N)n2)s1 | ACVR2B | radiometric | 1 µM | 46
O=[N+]([O-])c1cccc(S(=O)(=O)Oc2ccccc2C=NNS(=O)(=O)c2ccc3ccccc3c2)c1 | murC | absorbance | 50 µM | 65
Cc1nn(CC(F)(F)F)cc1Nc1nccc(NCc2ccc(S(N)(=O)=O)cc2)n1 | BMP2K | radiometric | 1 µM | 86
O=C(Nc1ccccc1C=NNS(=O)(=O)c1ccc2ccccc2c1)c1cc([N+](=O)[O-])cc([N+](=O)[O-])c1 | murC | absorbance | 100 µM | 51
COc1cc(Cl)c(C(=O)N[C@@H](CN[C@H]2CC[C@@H](N)CC2)Cc2ccc(C#N)cc2)cc1-c1ccc(CN[C@H](C)c2ccc(C)cc2)o1 | MAPK/MAK/MRK overlapping kinase (MOK, Homo sapiens, UniProt Q9UQ07) |  | 1 µM | 102
O=[N+]([O-])c1ccc(S(=O)(=O)Oc2ccccc2C=NNS(=O)(=O)c2ccc3ccccc3c2)cc1 | murC | absorbance | 100 µM | 75
NS(=O)(=O)c1ccc(CNc2nc(Nc3cccc(CN4CCOCC4)c3)ncc2C2CC2)cc1 | BMP2K | radiometric | 1 µM | 68
O=[N+]([O-])c1ccccc1S(=O)(=O)Oc1ccccc1C=NNS(=O)(=O)c1ccc2ccccc2c1 | murC | absorbance | 50 µM | 55
Cc1nn(CC(F)(F)F)cc1Nc1nccc(NCCCNC(=O)C2CCC2)n1 | BMP2K | radiometric | 1 µM | 101
Nc1ncnc2occ(-c3ccc(NC(=O)Nc4cc(C(F)(F)F)ccc4F)cc3)c12 | COQ8B |  | 20 µM | 24
